For assay [1], the target named is Growth hormone secretagogue receptor type 1 (Homo sapiens, UniProt Q92847). Kind of assay: Agonist activity at human GHS receptor expressed in H4 cells by FLIPR assay. The format is functional, cell-based.
Assay [2] deals with Rattus norvegicus. As to the kind of experiment: Stimulation of growth hormone release in rat at 0.17 umol/kg, iv relative to control. In kind it is functional. The gist of the method: (§1)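 Fasted male Wistar rats (200–250 g) were anesthetized with ketamine 30 mg/kg plus xylazine 10 mg/kg ip. They were dosed iv at 10 mL/kg in vehicle (10% ethanol, […] V/V), five rats per group. Aortic blood was drawn 15 min post-dose, and plasma rat GH was measured by radioimmunoassay. Results are given as % GH increase ± SEM versus vehicle control.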

The test system of assay [3] is Rattus norvegicus. Kind of assay: Stimulation of growth hormone release in rat at 0.052 umol/kg, iv relative to control. In kind it is functional. The essentials: as §1
In assay [4] the test system is Rattus norvegicus. Kind of assay: Stimulation of growth hormone release in rat at 0.017 umol/kg, iv relative to control. The format is functional. The essentials:
as §1

From ChEMBL document CHEMBL1144840, “Tetrazole based amides as growth hormone secretagogues” (Bioorg Med Chem Lett, 2008) come the findings set out here.

Usually EC50 stands for the concentration needed to bring the measured effect to its halfway point. Low values mean an effect from little substance, high ones a need for much substance.

Growth hormone secretagogue receptor type 1, sequence (Q92847 whole entry): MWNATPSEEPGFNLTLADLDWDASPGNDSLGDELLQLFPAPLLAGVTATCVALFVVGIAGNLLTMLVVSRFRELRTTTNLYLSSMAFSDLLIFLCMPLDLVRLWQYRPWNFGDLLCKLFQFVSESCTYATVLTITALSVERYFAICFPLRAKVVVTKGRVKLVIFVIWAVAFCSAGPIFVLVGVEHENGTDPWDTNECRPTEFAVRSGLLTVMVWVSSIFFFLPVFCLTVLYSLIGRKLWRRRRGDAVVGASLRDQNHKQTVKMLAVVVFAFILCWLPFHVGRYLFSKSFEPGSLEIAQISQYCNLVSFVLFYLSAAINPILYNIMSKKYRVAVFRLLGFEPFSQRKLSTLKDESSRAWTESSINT

On to `CC(C)(N)C(=O)N[C@H](COCc1ccccc1)c1nnnn1CCCC(=O)NCCCO`, for which, in assay [1], a half-maximal response (EC50) required 27 nM and the Intrinsic activity was greater than 85%.

Turning to `CC(C)(N)C(=O)N[C@H](COCc1ccccc1)c1nnnn1CCCC(=O)NCCCCCO`, in assay [1], the concentration giving a half-maximal response (EC50) is 1.3 nM and the Intrinsic activity was greater than 85%.

Turning to `CC(C)(N)C(=O)N[C@H](COCc1ccccc1)c1nnnn1CCCC(=O)NCCS(N)(=O)=O`, in assay [1], a half-maximal effect (EC50) was put at 1.4 nM and the Intrinsic activity was greater than 85%. In addition, the Activity in assay [2] is given as 408%.

In assay [1], `CC(C)(N)C(=O)N[C@H](COCc1ccccc1)c1nnnn1CCCC(=O)NCCO` returned an EC50 of 40 nM and an Intrinsic activity greater than 85%.

Turning to `CC(C)(N)C(=O)N[C@H](COCc1ccccc1)c1nnnn1CCCC(=O)NCCCc1ccccc1`, in assay [1], the response was half-maximal at 33 nM (EC50) and the Intrinsic activity is greater than 85%.

Take `CCCCCCCC(=O)OC[C@H](NC(=O)CNC(=O)[C@@H](N)CCCNC(=N)N)C(=O)N[C@@H](CO)C(=O)N[C@@H](Cc1ccccc1)C(=O)N[C@@H](CC(C)C)C(=O)N[C@@H](CO)C(=O)N1CCC[C@H]1C(=O)N[C@@H](CCC(=O)O)C(=O)N[C@@H](Cc1cnc[nH]1)C(=O)N[C@@H](CCC(N)=O)C(=O)N[C@@H](CCCCN)C(=O)N[C@@H](C)C(=O)N[C@@H](CCC(N)=O)C(=O)N[C@@H](CCC(N)=O)C(=O)N[C@@H](CCCNC(=N)N)C(=O)N[C@@H](CCCCN)C(=O)N[C@@H](CCC(=O)O)C(=O)N[C@@H](CO)C(=O)N[C@@H](CCCCN)C(=O)N[C@@H](CCCCN)C(=O)N1CCC[C@H]1C(=O)N1CCC[C@H]1C(=O)N[C@@H](C)C(=O)N[C@@H](CCCCN)C(=O)N[C@@H](CC(C)C)C(=O)N[C@@H](CCC(N)=O)C(=O)N1CCC[C@H]1C(=O)O`: the Intrinsic activity in assay [1] was greater than 85%.

In assay [1], `CC(C)(N)C(=O)N[C@H](COCc1ccccc1)c1nnnn1CCCC(=O)NCCCCO` displayed an EC50 of 1.8 nM and an Intrinsic activity greater than 85%.

Consider `CC(C)(N)C(=O)N[C@H](COCc1ccccc1)c1nnnn1CCNC(=O)CCCCO`, for which, in assay [1], it took 4.4 nM to reach a half-maximal effect (EC50) and the Intrinsic activity is greater than 85%. The compound further yielded an Activity in assay [2] of 722%.

Consider `CC(C)(N)C(=O)N[C@H](COCc1ccccc1)c1nnnn1CCCC(=O)NCCC(N)=O`, for which, in assay [1], a half-maximal effect (EC50) was put at 7.6 nM and the Intrinsic activity is greater than 85%.

With `CC(C)(N)C(=O)N[C@H](COCc1ccccc1)c1nnnn1CCCC(=O)NCCCCCCO`, in assay [1], the half-maximal effective concentration (EC50) turned out to be 0.6 nM and the Intrinsic activity was greater than 85%. The Activity in assay [2] was 522%.

In assay [1], `CC(C)(N)C(=O)N[C@H](COCc1ccccc1)c1nnnn1CCOc1ccccc1C(=O)NCCO` displayed an EC50 of 11 nM and an Intrinsic activity greater than 85%.

In the case of `CC(C)(N)C(=O)N[C@H](COCc1ccccc1)c1nnnn1CCOc1ccccc1C(=O)NCCCCO`, in assay [1], the EC50 amounted to 0.9 nM and the Intrinsic activity was greater than 85%.

Take `CC(C)(N)C(=O)N[C@H](COCc1ccccc1)c1nnnn1CCCC(=O)NCCS(=O)(=O)CCO`: in assay [1], the concentration for a half-maximal effect (EC50) came to 0.2 nM. The same compound came in with an Intrinsic activity in assay [1] greater than 85%. The figures for the Activity in assay [2], in assay [3] and in assay [4] were 1290%, 956% and 398%, respectively.

For `CCCCNC(=O)CCCn1nnnc1[C@@H](COCc1ccccc1)NC(=O)C(C)(C)N`, in assay [1], the Intrinsic activity is greater than 85%.

With `CC(C)(N)C(=O)N[C@H](COCc1ccccc1)c1nnnn1CCCC(=O)NCCc1cccc(O)c1`, in assay [1], it took 0.2 nM to reach a half-maximal effect (EC50) and the Intrinsic activity was greater than 85%. Besides, the Activity in assay [2] worked out at 606%.

In assay [1], `CC(C)(N)C(=O)N[C@H](COCc1ccccc1)c1nnnn1CCCC(=O)NCCSCCO` came in with an EC50 of 0.2 nM and an Intrinsic activity greater than 85%.

For the compound `CN(CCc1cccc(S(=O)(=O)CCO)c1)C(=O)CCCn1nnnc1[C@@H](COCc1ccccc1)NC(=O)C(C)(C)N`, in assay [1], the EC50 was 2.9 nM and the Intrinsic activity is greater than 85%.

For `CC(C)(N)C(=O)N[C@H](COCc1ccccc1)c1nnnn1CCOc1cccc(C(=O)NCCO)c1`, in assay [1], the concentration for a half-maximal effect (EC50) is 8.4 nM and the Intrinsic activity is greater than 85%.

As for `CC(C)(N)C(=O)N[C@H](COCc1ccccc1)c1nnnn1CCCC(=O)NCCS(C)(=O)=O`, in assay [1], it took 4.1 nM to reach a half-maximal effect (EC50) and the Intrinsic activity is greater than 85%.

In assay [1], `CC(C)(N)C(=O)N[C@H](COCc1ccccc1)c1nnnn1CCCC(=O)NCCOCCO` had an EC50 of 0.7 nM and an Intrinsic activity greater than 85%.

In assay [1], `CC(C)(N)C(=O)N[C@H](COCc1ccccc1)c1nnnn1CCCC(=O)NCC(F)(F)F` registered a 50% effective concentration (EC50) of 26 nM and an Intrinsic activity greater than 85%.

For `CC(C)(N)C(=O)N[C@H](COCc1ccccc1)c1nnnn1CCOC(=O)NCCCCO`, the Intrinsic activity in assay [1] is greater than 85%. For the same compound, in assay [2], the Activity was found to be 264%.

For `CC(C)(N)C(=O)N[C@H](COCc1ccccc1)c1nnnn1CCCC(=O)NCc1ccccc1`, in assay [1], the EC50 was 32 nM and the Intrinsic activity is greater than 85%.

For the compound `CC(C)(N)C(=O)N[C@H](COCc1ccccc1)c1nnnn1CCCC(=O)NCCc1ccccc1`, in assay [1], the response was half-maximal at 23 nM (EC50) and the Intrinsic activity was greater than 85%.

In assay [1], `CCOC(=O)CCNC(=O)CCCn1nnnc1[C@@H](COCc1ccccc1)NC(=O)C(C)(C)N` returned an EC50 of 140 nM and an Intrinsic activity greater than 85%.

In assay [1], `CN(CCc1cccc(O)c1)C(=O)CCCn1nnnc1[C@@H](COCc1ccccc1)NC(=O)C(C)(C)N` came in with an EC50 of 3.1 nM and an Intrinsic activity greater than 85%.

In assay [1], `CC(C)(N)C(=O)N[C@H](COCc1ccccc1)c1nnnn1CCCC(=O)Nc1ccccc1` had an EC50 of 70 nM and an Intrinsic activity greater than 85%.

In assay [1], `CC(C)(N)C(=O)N[C@H](COCc1ccccc1)c1nnnn1CCCC(=O)NCCN1CCNC1=O` returned a concentration giving a half-maximal response (EC50) of 3.3 nM and an Intrinsic activity greater than 85%.

For the compound `CC(C)(N)C(=O)N[C@H](COCc1ccccc1)c1nnnn1CCCC(=O)NCCC(=O)O`, in assay [1], a half-maximal response (EC50) required 204 nM and the Intrinsic activity was greater than 85%.

In assay [1], `CC(C)(N)C(=O)N[C@H](COCc1ccccc1)c1nnnn1CCNC(=O)CCS(C)(=O)=O` showed a concentration giving a half-maximal response (EC50) of 14.7 nM and an Intrinsic activity greater than 85%.

In assay [1], `CC(C)(N)C(=O)N[C@H](COCc1ccccc1)c1nnnn1CCNC(=O)CCc1cccc(O)c1` gave an EC50 of 0.64 nM and an Intrinsic activity greater than 85%.

In assay [1], `CC(C)(N)C(=O)N[C@H](COCc1ccccc1)c1nnnn1CCCC(=O)NCCc1cccc(S(=O)(=O)CCO)c1` had an EC50 of 105 nM and an Intrinsic activity greater than 85%.

Take `CC(C)(N)C(=O)N[C@H](COCc1ccccc1)c1nnnn1CCOc1cccc(C(=O)NCCCCO)c1`: in assay [1], the EC50 was 3 nM and the Intrinsic activity is greater than 85%.

For `CC(C)(N)C(=O)N[C@H](COCc1ccccc1)c1nnnn1CCCC(=O)N[C@H]1CC[C@H](O)CC1`, in assay [1], the concentration giving a half-maximal response (EC50) amounted to 521 nM and the Intrinsic activity was greater than 85%.
